The record followed here is ChEMBL document CHEMBL1142820, “Identification of potent and selective MMP-13 inhibitors” (Bioorg Med Chem Lett, 2005).

The pIC50 is the IC50 on a negative log10 scale, so that one unit is a factor of ten. A lower pIC50 goes with a large IC50. The term bioavailability denotes the share of a dose that reaches the circulation, judged against a reference dose that is usually intravenous. The low end stands for little systemic uptake, the high end for much systemic uptake. As usually defined, the half-life is the time needed for the level to fall by half in the phase considered. A high value points to slow decline. For orientation: clearance means the rate of elimination divided by the concentration.

One data set addresses Collagenase 3 (Bos taurus, UniProt O77656). Kind of data set: Inhibitory concentration against MMP-13 of bovine articular cartilage explants.
The next data set is filed under the species Bos taurus. Kind of data set: Selectivity ratio for IC50 of MMP-2 to that of MMP-13. The method in brief: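 Both IC50s come from continuous fluorescence assays using quenched peptide substrates (7-methoxycoumarin or 2-aminobenzoyl fluorophore, 2,4-dinitrophenyl quencher), read by plate fluorimeter. MMP-13 was prepared in-house. MMP-2 was commercial and activated with […]. […] The ratio is MMP-2 IC50 over MMP-13 IC50.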

For data set [1], the target named is 72 kDa type IV collagenase (Homo sapiens, UniProt P08253). Kind of data set: Inhibitory concentration against MMP-2. The method in brief: (§1)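 Continuous fluorescence assay of commercially sourced enzyme cleaving a synthetic peptide whose fluorophore (7-methoxycoumarin or 2-aminobenzoyl) is quenched by 2,4-dinitrophenyl. Signal is read at the fluorophore's excitation/emission wavelengths. MMP-2 was preactivated with APMA. MMP-3 used substrate Mca-PKPLAL-Dpa-AR-NH2.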
Sequence of 72 kDa type IV collagenase (P08253 whole entry): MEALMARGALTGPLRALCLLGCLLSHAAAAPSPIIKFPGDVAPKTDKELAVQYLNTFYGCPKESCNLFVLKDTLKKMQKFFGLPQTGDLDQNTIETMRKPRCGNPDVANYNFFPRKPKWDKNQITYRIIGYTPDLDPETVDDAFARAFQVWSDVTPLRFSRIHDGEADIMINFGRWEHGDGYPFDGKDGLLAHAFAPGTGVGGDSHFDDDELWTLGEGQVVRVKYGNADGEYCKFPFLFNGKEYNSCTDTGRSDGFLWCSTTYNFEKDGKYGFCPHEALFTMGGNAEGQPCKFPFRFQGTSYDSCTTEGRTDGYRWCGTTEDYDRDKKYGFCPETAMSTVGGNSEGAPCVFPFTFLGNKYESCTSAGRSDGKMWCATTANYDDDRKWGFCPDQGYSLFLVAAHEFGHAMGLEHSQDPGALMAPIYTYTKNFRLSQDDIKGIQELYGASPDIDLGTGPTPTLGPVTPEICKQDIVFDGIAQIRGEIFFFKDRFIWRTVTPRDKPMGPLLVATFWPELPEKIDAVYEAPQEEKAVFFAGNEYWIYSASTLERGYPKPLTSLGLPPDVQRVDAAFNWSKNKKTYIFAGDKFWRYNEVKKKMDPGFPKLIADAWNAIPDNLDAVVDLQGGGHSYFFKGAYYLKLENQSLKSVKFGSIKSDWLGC

In data set [2] the target is Matrix metalloproteinase-14 (Homo sapiens, UniProt P50281). Kind of data set: Inhibitory concentration against MMP-14.
Data set [3] can be described thus: Inhibitory concentration against MMP-9. The method in brief: as §1
Data set [4] in a line: Inhibitory concentration against MMP-7. The method in brief:
as §1

The nature of data set [5]: Inhibitory concentration against MMP-3. The method in brief: as §1
A further data set addresses T1, Interstitial collagenase (Homo sapiens, UniProt P03956).
T1 sequence (P03956 whole entry): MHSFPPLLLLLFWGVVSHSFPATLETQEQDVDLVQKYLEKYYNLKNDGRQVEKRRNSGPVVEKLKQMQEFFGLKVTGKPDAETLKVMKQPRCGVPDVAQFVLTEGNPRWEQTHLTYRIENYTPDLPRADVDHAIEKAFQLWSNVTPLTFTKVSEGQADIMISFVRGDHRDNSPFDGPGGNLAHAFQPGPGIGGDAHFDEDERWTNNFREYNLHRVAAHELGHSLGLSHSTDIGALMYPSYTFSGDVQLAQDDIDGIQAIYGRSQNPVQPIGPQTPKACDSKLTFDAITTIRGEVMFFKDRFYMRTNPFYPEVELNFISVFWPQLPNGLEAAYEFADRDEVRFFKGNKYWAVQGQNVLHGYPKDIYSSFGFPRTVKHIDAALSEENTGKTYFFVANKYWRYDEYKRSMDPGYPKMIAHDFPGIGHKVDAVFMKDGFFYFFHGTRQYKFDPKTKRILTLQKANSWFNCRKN
Kind of data set: Inhibitory concentration against MMP-1. In outline: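 Continuous fluorescence assay with in-house prepared enzyme. The synthetic peptide substrate carries a 7-methoxycoumarin or 2-aminobenzoyl fluorophore quenched by energy transfer to 2,4-dinitrophenyl. Read in plate fluorimeter at fluorophore excitation/emission wavelengths.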

Data set [6] is described as follows: Oral bioavailability in rat. Format: ADME, organism-based. The conditions noted are these: in vivo. The method in brief:
(§2)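 Rats were dosed intravenously at 2 mg/kg and orally at 5 mg/kg. Clearance and iv half-life come from the intravenous arm, oral half-life from the oral arm, and bioavailability from comparison of the two routes.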

Data set [7] in a line: Half-life in rat upon oral administration at 5 mg/kg. Format: ADME, organism-based. Further details: dose 5 mg/kg, route oral. The conditions noted are these: in vivo. In outline:
as §2

Data set [8] in a line: Total clearance from rat upon iv administration at 2 mg/kg. Format: ADME, organism-based. Further details: dose 2 mg/kg, route intravenous. The note with it: in vivo. The method in brief:
as §2

The nature of data set [9]: Half-life in rat upon iv administration. The format is ADME, organism-based. The note with it: in vivo. The method in brief: as §2

pIC50: −log10 of the molar value.

At Collagenase 3, `COc1cccc2oc(C(=O)Nc3ccc(-c4ccc(S(=O)(=O)N[C@H](C(=O)O)C(C)C)cc4)cc3)cc12` showed a negative logarithm of the IC50 (pIC50) of 8.63. For the same compound, in the data set filed under Bos taurus, the Selectivity worked out at 6.9.
As to `CC(C)[C@H](NS(=O)(=O)c1ccc(-c2ccc(NC(=O)c3cc4cc(N)ccc4o3)cc2)cc1)C(=O)O`, on Collagenase 3, the negative-log IC50 (pIC50) was 8.82.
As to `CC(C)[C@H](NS(=O)(=O)c1ccc(-c2ccc(NC(=O)c3cc4cc(Cl)ccc4o3)cc2)cc1)C(=O)O`, the negative-log IC50 (pIC50) at Collagenase 3 was 9.22; in [1], 8.49. Further, in the data set filed under Bos taurus, the Selectivity amounted to 5.3.
With `CC(C)[C@H](NS(=O)(=O)c1ccc(-c2ccc(NC(=O)c3cc4c(OCc5ccccc5)cccc4o3)cc2)cc1)C(=O)O`, the Selectivity in the data set filed under Bos taurus was determined as 18.
The compound `CC(C)C[C@H](NS(=O)(=O)c1ccc(-c2ccc(NC(=O)c3cc4ccccc4o3)cc2)cc1)C(=O)O` gave a pIC50 against Collagenase 3 of 8.66.
On the same count and under the same terms, then `O=C(NCCCCN1CCOCC1)c1cc2ccccc2o1`, with 5.49.
Consider `CC(C)[C@H](NS(=O)(=O)c1ccc(-c2ccc(NC(=O)c3csnn3)cc2)cc1)C(=O)O`, for which, in data set [1], the negative logarithm of the IC50 (pIC50) is 8.67.
In turn, `O=C(O)CNS(=O)(=O)c1ccc(-c2ccc(NC(=O)c3cc4ccccc4o3)cc2)cc1` had a negative-log IC50 (pIC50) at Collagenase 3 of 7.66.
Turning to `CC(=O)Nc1ccc2oc(C(=O)Nc3ccc(-c4ccc(S(=O)(=O)N[C@H](C(=O)O)C(C)C)cc4)cc3)cc2c1`, the results for the pIC50 (against Collagenase 3; in data set [1]) were 9.01 and 8.40, respectively. In addition, in the data set listed under Bos taurus, the Selectivity is 4.1.
For `O=C(Nc1ccc(-c2ccc(S(=O)(=O)N[C@@H](CO)C(=O)O)cc2)cc1)c1cc2ccccc2o1`, the pIC50 against Collagenase 3 was 8.35; in data set [1], 7.56.
Consider `CC(C)[C@H](NS(=O)(=O)c1ccc(-c2ccc(NC(=O)c3cc4cc([N+](=O)[O-])ccc4o3)cc2)cc1)C(=O)O`, for which the negative-log IC50 (pIC50) against Collagenase 3 was 9.15; in [1] it was 8.70. Besides, the Selectivity in the data set filed under Bos taurus amounted to 2.8.
`Cc1cc(C)c(N(Cc2ccccc2)S(=O)(=O)c2ccc(OCCNC(=O)c3cc4ccccc4o3)cc2)c(C(=O)NO)c1`: the pIC50 at Collagenase 3 was 5.00.
As for `CC(C)[C@H](NS(=O)(=O)c1ccc(-c2ccc(NCc3cc4ccccc4o3)cc2)cc1)C(=O)O`, the pIC50 in [2] is 5.18; against Collagenase 3 it was 8.31; in [1] it was 7.63.
For the compound `CC(C)[C@H](NS(=O)(=O)c1ccc(-c2ccc(NC(=O)c3cc4cc(NS(C)(=O)=O)ccc4o3)cc2)cc1)C(=O)O`, the pIC50 was 9.37 on Collagenase 3 and 8.41 in data set [1]. For the same compound, the Selectivity in the data set listed under Bos taurus came to 9.1.
For the compound `CC(Oc1cccc2oc(C(=O)Nc3ccc(-c4ccc(S(=O)(=O)N[C@H](C(=O)O)C(C)C)cc4)cc3)cc12)C(=O)O` (stereo not given in full), the negative-log IC50 (pIC50) is 4.70 in data set [2]; 5.25 in data set [3]; 5.60 in [4]; 7.83 against Collagenase 3; 6.07 in data set [5]; 5.80 in data set [1]. Besides, the Selectivity in the data set listed under Bos taurus stood at 107.
On to `COc1ccc2oc(C(=O)Nc3ccc(-c4ccc(S(=O)(=O)N[C@H](C(=O)O)C(C)C)cc4)cc3)cc2c1`, for which the pIC50 in data set [2] was 8.82; on Collagenase 3, 9.18; in [1] it was 8.72. The Selectivity in the data set listed under Bos taurus worked out at 2.8.
The matching figures for `COc1cccc2cc(C(=O)Nc3ccc(-c4ccc(S(=O)(=O)N[C@H](C(=O)O)C(C)C)cc4)cc3)oc12`: 4.96, 7.69, 7.92 and 0.6.
Regarding `NC(=O)C[C@H](NS(=O)(=O)c1ccc(-c2ccc(NC(=O)c3cc4ccccc4o3)cc2)cc1)C(=O)O`, the negative-log IC50 (pIC50) on Collagenase 3 is 8.60.
In the case of `CC(C)[C@H](NS(=O)(=O)c1ccc(-c2ccc(NC(=O)c3cc4ccccc4o3)cc2)cc1)C(=O)O`, the negative logarithm of the IC50 (pIC50) on Interstitial collagenase is less than 4.80; in data set [1], 8.30. This compound also came in with a bioavailability in [6] of 24%. Also, the half-life stood at 3 h in data set [7] and 3.7 h in [9]. The same compound gave a clearance in data set [8] of 2 mL/min/kg.
On Collagenase 3, `CC(C)[C@H](NS(=O)(=O)c1ccc(-c2ccc(NC(=O)c3cc4cc(NS(=O)(=O)c5ccccc5)ccc4o3)cc2)cc1)C(=O)O` gave a negative-log IC50 (pIC50) of 8.47. Also, the Selectivity in the data set filed under Bos taurus stood at 5.6.
